We go through 48 sequences from the EternaBench riboswitch data.

The subject of the data set is MS2 coat protein. Briefly: apparent Kd, MS2 coat protein; higher = weaker binding; RNA-MaP array; FMN 200 µM where present. A digest of the protocol: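 SNAP-549-labelled MS2 coat protein, doubled from 0.7 or 1.5 nM to 3 µM, was titrated over designs transcribed by stalled E. coli RNA polymerase on Illumina sequencing-chip clusters. Titrations were run without and then with constant ligand in 100 mM Tris-HCl pH 7.5, 80 mM KCl, 4 mM MgCl2, BSA, DTT, yeast tRNA and Tween-20. The apparent Kd is the median of filtered per-cluster fits to green signal normalised to red-channel RNA signal and control-cluster median Fmax.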

Where [1] appears, read: designed as: OFF switch for flavin mononucleotide, no ligand.
[2] abbreviates: ligand present: flavin mononucleotide, designed as: OFF switch for flavin mononucleotide.
Where [3] appears, read: designed as: ON switch for flavin mononucleotide, no ligand.
[4] abbreviates: ligand present: flavin mononucleotide, designed as: ON switch for flavin mononucleotide.

“UUAUGUUAUGUAGGAUAUCACUUUAAUUGAUUAAUAUAUGAAUAUAGAAUUUGAGAAGGACAUUUACAUGAGGAUCACCCAUGU”: the “apparent Kd” value under setting [1] was 0.0123 µM and the “apparent Kd” value under setting [2] was 0.0085 µM.
Consider “GAGCUGCAGACAGGAUAUGAGGCCGCCAUGGUCUCAGAAGGGUCAUGUUCUACAUGAGGAUCACCCAUGUCGGACAGCUCGAAG”, for which the “apparent Kd” value came out at 0.134 µM under setting [3] and 0.011 µM under setting [4].
As for “UCAUGUUAAGGAUAUACAUGAGGAUCACCCAUGUUUGUUCAAAAUCUUAGAUCCCAAUGUAGAAGGUGGCUGUA”, the “apparent Kd” value runs as follows: under setting [1], 0.0758 µM; under setting [2], 0.0754 µM.
In the case of “GGUCUGAUAUGAGGAUAUGCUCAGGAAUACUGAGCAGAAGGCAUGUGAAAACAUGAGGAUCACCCAUGUGAUCAAUACAGACCA”, the “apparent Kd” value by setting is: under setting [3], 0.147 µM; under setting [4], 0.0237 µM.
The corresponding values for “GCAUGCGUUCGAGGAUAUCGGUGAGAAACGGAACGAGAAGGCGAUCGAAUGUCACAUAUUAUGUACAUGAGGAUCACCCAUGUA” are 0.126 µM and 0.0378 µM.
“UUGUUAUAUGUAGGAUAUGCGUAUUAUUAUUAUGCAGAAGGACAUGAGGAUCACCCAUGUAUGUUGUUGUUAUAUAUUAUAUAU”: the “apparent Kd” value worked out at 0.0229 µM under setting [1] and 0.0262 µM under setting [2].
Regarding “AAUGAUUCAGGAUAUACAUGAGGAUCACCCAUGUUGGUGUCCCUCCCAAAGUUGCAGUGUAGAAGGGAGUCCCG”, the “apparent Kd” value came out at 0.131 µM under setting [1] and 0.137 µM under setting [2].
The corresponding values for “AACAUGUGAGGAUAUUUAAGAAAAGAAAAGAAAGAAAAGAAAAAGAAGGCACAUGAGGAUCACCCAUGUAAGAA” are 0.0248 µM and 0.0358 µM.
The matching figures for “GGAUGUCAAAGACAUCCAAUUCGAACAUGAGGAUCACCCAUGUAGGAUAUGCUACUCAAAGAGUAGCAGAAGGACAUGUGCCUU”: 0.0306 µM and 0.213 µM.
On to “UCAGGCUUCGAGAAGGACAUGAGGAUCACCCAUGUUAACAUGAAGCAGCCGUGAGGCUGCAUCAUGUAGGAUAUCGGAGUCUGC”, for which the “apparent Kd” value under setting [1] came out at 0.00544 µM and the “apparent Kd” value under setting [2] was 0.00609 µM.
The corresponding values for “CACCGUUACAGAGGAUAUGAUACAUGAGGAUCACCCAUGUAAUAAAUGAGAAUUUCGAAUGUACCUCAGAAGGCUGGAACCGGC” are 0.0404 µM and 0.0832 µM.
The matching figures for “AAGAAGUGAGGAUAUCGUGCUCGUCACUUGCGUGAUGAGUACGAGAAGGCACAUGAGGAUCACCCAUGUAAAGA”: 0.0376 µM and 0.0461 µM.
Take “GUGAAGAAUUAAGGAUAUUGAAUACAUAUGUUUAACAUGAGGAUCACCCAUGUGGGUUGCGGUAUCGAGAAGGUAAAUUACUGG”: the “apparent Kd” value turned out to be 0.111 µM under setting [3] and 0.126 µM under setting [4].
Turning to “CCGAUGUGGGUACAGGAUAUGUGGGCCUCCACAUGAGGAUCACCCAUGUCGGAGGCAAAGCGGCUACAGAAGGGUGCGAGCUCGA”, the “apparent Kd” value runs as follows: under setting [3], 0.011 µM; under setting [4], 0.0129 µM.
The corresponding values for “UUUUAACUACAAUUACAUGAGGAUCACCCAUGUUUUGGGAUGCAGGAUAUGUGGUAUAUUAAUUAACAGAAGGGCAAUAAUUAA” are 0.0576 µM and 0.0464 µM.
Turning to “UGUUGUAUUACAGGAUAUCUAUUAGUUAUAUUUAGAGAAGGGUAUUCACAUGAGGAUCACCCAUGUAUAUACGAGGAAGUUGUG”, the “apparent Kd” value runs as follows: under setting [3], 0.0546 µM; under setting [4], 0.0619 µM.
The matching figures for “AGAACAUGAGGAUCACCCAUGUUAAGGUCGGUAAAUAAGGGUGAGGAUAUGCUUAAAAUAAGGAAGCAGAAGGUGCUUGGUGCA”: 0.183 µM and 0.195 µM.
The corresponding values for “AUGGUUGUCGUAGGAUAUGUAGGAUAUUCCUACAUGAGGAUCACCCAUGUUCGCAUGGAAGAAGGACAGAAGGACGAUGACCAU” are 1.15 µM and 0.0097 µM.
The corresponding values for “UGCUAACUGUAGAAGGGUGACAUGAGGAUCACCCAUGUGCACGCGCGAUUUACGGCGCGCGUGCCACAGGAUAUACAGUCGAGU” are 0.0283 µM and 0.0544 µM.
Take “UUAGGAGUUGUAGGAUAUCGGAUAGAAUGUAAACGAGAAGGACAUGAGGAUCACCCAUGUAUUGAAGAGAAGAGAGAGAGAGAG”: the “apparent Kd” value is, setting by setting: under setting [1], 0.0245 µM; under setting [2], 0.0211 µM.
The matching figures for “CACGAAGGAGGAUAUAUUAAGGCAGAUCCUAUACAUCGGUUACAUGAGGAUCACCCAUGUAGAAGGCCUACAAA”: 0.049 µM and 0.185 µM.
The matching figures for “AAGAAGUGAGGAUAUGCUGCUCGUCACUUGCGUGAUGAGUAGCAGAAGGCACAUGAGGAUCACCCAUGUGAAGA”: 0.0251 µM and 0.0423 µM.
The corresponding values for “GAGGUGUUAGGAUAUCGGAGAUGGAGAAGAACGGGAAGAGGCGAGAAGGAACAUGAGGAUCACCCAUGUAGGUG” are 0.433 µM and 0.329 µM.
As to “GCAGCACUCUUUAACAUGAGGAUCACCCAUGUCAAAAGACAUGAGGAUAUGCAUCUGAAGAAGAUGCAGAAGGCAUUGUGCUGC”, the “apparent Kd” value reads like this: under setting [3], 0.0323 µM; under setting [4], 0.00694 µM.
The matching figures for “ACUAGAUGCGUGAAAUAACACAUGAGGAUCACCCAUGUGACACAGGAUAUAACCAGAUCAGAAAGUUAGAAGGGUGAGCACGCA”: 0.0392 µM and 0.0212 µM.
For “GUCAGCUCGUGAGGAUAUACAACACUGCUUCGGCAGUGUAUUAAGAUCACAUGAGGAUCACCCAUGUAGAAGGCACGAGCUGAA”, the “apparent Kd” value runs as follows: under setting [1], 0.0137 µM; under setting [2], 0.245 µM.
In the case of “CGUGAAAACAUAGGAUAUUGUUACAUGAGGAUCACCCAUGUCAACCAUUUAUCUCAAAUUGUUGACAAGAAGGAUGAGGUCACG”, the “apparent Kd” value reads like this: under setting [3], 0.118 µM; under setting [4], 0.0389 µM.
In the case of “UGCAUGUAUGAGAAGGCUAAUUUGGACAUUAUUUAUGAUGAUGUUUAGGUUAGAGGAUAUUGGGACAUGAGGAUCACCCAUGUA”, the “apparent Kd” value was 0.0215 µM under setting [1] and 0.018 µM under setting [2].
The corresponding values for “UCCCGUUGUCAGAAGGCUCCUCGGAACCCGAGGAGAGGAUAUGACACAUGAGGAUCACCCAUGUGCCCGGUCGUGACAAAGGUG” are 0.0134 µM and 0.146 µM.
The corresponding values for “AGACUGCGUAGAAUUAGCAGCCGACAGGAUAUGACAUGAGGAUCACCCAUGUGAACUACAAAGGAUCAGAAGGGUCACGACACA” are 0.0201 µM and 0.0244 µM.
The matching figures for “AAGUAGAUCCGAGGAUAUACAAGGCGGAAAUGCUACAUGAGGAUCACCCAUGUAGAAGGCGGAUCUACAGGUACUAAAGUACCA”: 0.00671 µM and 0.0193 µM.
On to “UUCGUGCAGUUUUGCUGUACGCGUACAUGAGGAUCACCCAUGUAGGAUAUGGUAGGCUUUGCUUACUAGAAGGAUAGUGUGAUC”, for which the “apparent Kd” value runs as follows: under setting [1], 0.163 µM; under setting [2], 0.0338 µM.
The matching figures for “UUAAAUCAUGUAGGAUAUGCAUGGCGAAGCUACGCAGAAGGACAUGAGGAUCACCCAUGUUAUAGCUAGCCAGUUCGCUGGCAA”: 0.0236 µM and 0.164 µM.
The corresponding values for “GAUCCACAUGAGGAUCACCCAUGUGAGGAUAUGUCCAUAUUCGGCAAAUCGGAUAUGGACAGAAGGCACACCGG” are 0.12 µM and 0.0474 µM.
In the case of “UCGGCGCGAGGAUAUGCGGUUUGUGCUUCGGGCCCUCGCGUACAUGAGGAUCACCCAUGUAGAAGGCGCGCCGC”, the “apparent Kd” value was 0.201 µM under setting [1] and 0.123 µM under setting [2].
The corresponding values for “GGAUUACAUGAGGAUCACCCAUGUGAGGAUAUCGAUGUCCUGUCUUUAGUGCGGGACUCGAGAAGGCACUUGGA” are 0.048 µM and 0.159 µM.
The matching figures for “GGCUGACAUGUAGGAUAUCUGCACGUGUAGUGCAGAGAAGGACAUGAGGAUCACCCAUGUAUAGCGACUUCGGUCGCAACAGCC”: 0.0492 µM and 0.159 µM.
As to “CCUUUGAAGAUCCUAAAUUUCGACAUGAGGAUCACCCAUGUGCAGGAUAUCGUGCCAGUGAUGUACGAGAAGGGCAGUCUCUGC”, the “apparent Kd” value came out at 0.049 µM under setting [1] and 0.0535 µM under setting [2].
Consider “GUCGGAAACGACAAAAGUACCCGAGCAGAAGGCAUGUCAUAAGACAUGAGGAUCACCCAUGUGCAUGAGGAUAUGCUCGGGUAC”, for which the “apparent Kd” value runs as follows: under setting [3], 0.00583 µM; under setting [4], 0.00528 µM.
Take “AAGCGCUGUCAAGGAUAUCCGAAAAGAGAAUAAGGAGAAGGUGACAUGAGGAUCACCCAUGUGCACUGGGUGGACGCGCGCUCC”: the “apparent Kd” value reads like this: under setting [1], 0.549 µM; under setting [2], 0.196 µM.
The corresponding values for “UUGUUGUAUGUAGGAUAUGCAUAUUAUUAUUAUGCAGAAGGACAUGAGGAUCACCCAUGUAUGUUAUUAUUAUAUGUUAUGUGU” are 0.0399 µM and 0.0631 µM.
The matching figures for “GCCGGAUUUGUGAGGAUAUACCUAUGGAUACAUAGGUAGAAGGCACAUGAGGAUCACCCAUGUUCCUCUCCGGC”: 0.049 µM and 0.582 µM.
With “ACUGUUAAGACAGGAUAUCGAUUAUAACCUCUAAAACAUGAGGAUCACCCAUGUAGUCCGUAUUGCGAGAAGGGUCAUCUUAGA”, the “apparent Kd” value came to 0.274 µM under setting [3] and 0.205 µM under setting [4].
Regarding “CUGAGGUCAGGAUAUGCAUGGCGGGACUUGCGUCGUGGCGUGGAGAAGGGACAUGAGGAUCACCCAUGUGGAGU”, the “apparent Kd” value stood at 0.079 µM under setting [1] and 0.0542 µM under setting [2].
As to “CCUAUGUGAGGAUAUGGUGUUGGCCACAGGGAAAAGGUCCUCCAGAAGGCACAUGAGGAUCACCCAUGUCGUGG”, the “apparent Kd” value by setting is: under setting [1], 0.116 µM; under setting [2], 0.127 µM.
In the case of “GGGAAGUUAGGAUAUGCUGCUCGUCACUUGCGUGAUGAGUAGCAGAAGGGACAUGAGGAUCACCCAUGUAAAAA”, the “apparent Kd” value under setting [1] is 0.0511 µM and the “apparent Kd” value under setting [2] turned out to be 0.0268 µM.
The matching figures for “AUAGUGGUUUUCUGGAUGUUGAACAUGAGGAUCACCCAUGUAGAGGAUAUCCACGGAAAUCCGUAGGAGAAGGCUGGUGGAAAA”: 0.0156 µM and 0.0267 µM.
The matching figures for “GAGCAGUGUAAAUAAACUCAAAUACAUGAGGAUCACCCAUGUAAGGAUAUGCAGUGGAAUACACUGCAGAAGGUACAUCACUGC”: 0.0143 µM and 0.0205 µM.

One may read the apparent Kd as the concentration giving half-maximal binding under the conditions of the assay.
